Source: PubChem BioAssay
Hits are enriched below; roughly 2.6% of the tested compounds scored in any of these assays.
HTRA1 inh – inhibitors of human serine peptidase HTRA1. Q92743. recombinant HTRA1, FP-rhodamine activity-based probe, fluorescence polarization. inhibition, % at 5.96 µM. hit rate 0.5% among 340,000; in the data active = inhibition above about 36%;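 note: 0% = enzyme with DMSO and 100% = wells lacking enzyme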
SIAE inh – inhibitors of human sialic acid acetylesterase SIAE. Q9HAT2. SIAE FP-Rh probe binding, fluorescence polarization. inhibition, % at 9.66 µM. hit rate 0.69% among 370,000;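 active = inhibition above a cutoff: mean of compounds within the control limits plus 3 SD of those, cut at about 17% in these data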;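 note: 0% = plate median of compound wells and 100% = probe without SIAE protein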
TCR-CD3 inh – blocks the human TCR-CD3 interaction; inhibition, % at 9.4 µM; hit rate 0.37% among 360,000; AID 651800; TAMRA-labeled TCR probe fluorescence, biochemical;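 note: recombinant mutant TCR 2C K166C tagged with TAMRA read by polarization; 0% = receptor in buffer alone and 100% = receptor with positive control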
ABHD4 inh – inhibits mouse alpha/beta hydrolase domain 4. inhibition, % at 8.92 µM. Q8VD66. purified mABHD4, FP-Rh probe fluorescence polarization. hit rate 0.54% among 370,000. AID 720543;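 active = inhibition exceeding the mean over every tested compound plus 3 SD, cut at about 30% in these data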;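 note: 0% = plate median of compound wells and 100% = S159A mutant with DMSO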
Target sequence (Q8VD66 whole entry, looked up, the tested form may be a part): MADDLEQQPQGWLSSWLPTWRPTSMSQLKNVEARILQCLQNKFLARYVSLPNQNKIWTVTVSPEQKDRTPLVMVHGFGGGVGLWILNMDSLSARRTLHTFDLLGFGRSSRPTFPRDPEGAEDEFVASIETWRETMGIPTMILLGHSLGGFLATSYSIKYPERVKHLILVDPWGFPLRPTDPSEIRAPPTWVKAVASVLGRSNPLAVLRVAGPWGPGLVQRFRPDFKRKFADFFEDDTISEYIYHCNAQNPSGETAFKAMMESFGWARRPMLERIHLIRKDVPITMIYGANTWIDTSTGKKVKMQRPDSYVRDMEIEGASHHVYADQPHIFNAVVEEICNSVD
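Assay system: wild-type mouse ABHD4 protein; compound: single nominal dose of 8.92 µM, 0.89% DMSO final; schedule: 45 min + 60 min at 25 °C; measured by: FP readout, ex 525 nm / em 598 nm; evaluation: % inhibition of FP-Rh probe binding versus controls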
PRMT1 FP inh – inhibitors of human PRMT1. Q99873. recombinant PRMT1, activity-based probe fluorescence polarization. hit rate 1.3% among 370,000. inhibition, % at 2.79 µM. AID 652257;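 active = inhibition above about 21% made by adding two undisclosed values, limit read from the data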
Target sequence (Q99873 whole entry, looked up): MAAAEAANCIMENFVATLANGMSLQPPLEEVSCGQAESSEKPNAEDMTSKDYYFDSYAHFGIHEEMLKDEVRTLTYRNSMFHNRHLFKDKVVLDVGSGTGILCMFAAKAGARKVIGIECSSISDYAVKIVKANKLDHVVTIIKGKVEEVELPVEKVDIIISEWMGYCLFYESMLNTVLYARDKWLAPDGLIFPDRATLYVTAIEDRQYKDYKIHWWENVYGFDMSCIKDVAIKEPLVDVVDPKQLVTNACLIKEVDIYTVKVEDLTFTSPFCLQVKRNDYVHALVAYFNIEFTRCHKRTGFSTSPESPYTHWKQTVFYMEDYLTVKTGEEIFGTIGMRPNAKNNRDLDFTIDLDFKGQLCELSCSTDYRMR
HTRA1 inh conf – confirmation of human HTRA1 inhibitors; recombinant HTRA1, FP-rhodamine activity-based probe, fluorescence polarization; AID 540248; inhibition, % at 5.96 µM; shares compounds with HTRA1 inh; hit rate 66% among 1,600;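 active = mean inhibition over three repeats above a set limit taken from the earlier primary screen, cut at about 37% in these data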;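 note: 0% = HTRA1 with DMSO and 100% = wells lacking HTRA1; inhibitors block probe binding so polarization drops and inhibition rises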
BSA probe FL – counter-screen for TCR-CD3 interaction inhibitors: BSA probe; AID 652035; shares compounds with TCR-CD3 inh; hit rate 10% among 1,200; TAMRA-labeled BSA probe fluorescence counterscreen; inhibition, % at 9.4 µM; in the data active = inhibition above about 23%;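 note: 0% = buffer low control and 100% = reference high control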
TCR-CD3 conf – TCR-CD3 interaction inhibition, confirmation; shares compounds with TCR-CD3 inh; hit rate 48% among 1,200; inhibition, % at 9.4 µM; TAMRA-labeled TCR probe fluorescence binding assay
PRMT1 inh conf – confirmation of human PRMT1 inhibitors | shares compounds with PRMT1 FP inh | hit rate 42% among 3,300 | AID 687036 | inhibition, % at 2.79 µM | recombinant His-PRMT1, activity-based probe fluorescence polarization;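 active = mean inhibition across replicates above the hit cutoff derived for the earlier primary screen, cut at about 22% in these data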
mABHD4 conf – ABHD4 (mouse) inhibition, FP confirmation | shares compounds with ABHD4 inh | purified mABHD4, FP-Rh probe fluorescence polarization | inhibition, % at 8.92 µM | hit rate 55% among 1,800;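 active = mean inhibition across replicates above the hit cutoff set in the primary screen, cut at about 30% in these data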;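 note: 0% = wild-type ABHD4 with DMSO and 100% = catalytically dead S159A mutant with DMSO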
SIAE inh conf – human SIAE inhibition, confirmation; shares compounds with SIAE inh; SIAE FP-Rh activity-based probe, fluorescence polarization; inhibition, % at 9.66 µM; hit rate 13% among 2,300; AID 1117263;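 active = mean inhibition of the replicates above the hit cutoff set in the primary screen, cut at about 17% in these data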;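 note: 0% = SIAE with DMSO and probe and 100% = probe without SIAE; inhibitors lower polarization as more probe stays unbound to SIAE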
* = called active by the depositor; . = no result shown. Cut-off read from the data, not from the text of the source, unless noted: active = inhibition above about 19%; inactive = the rest.

SMILES | HTRA1 inh | SIAE inh | TCR-CD3 inh | ABHD4 inh | PRMT1 FP inh | HTRA1 inh conf | mABHD4 conf | SIAE inh conf | others
CC[n+]1c(/C=C2\C=C(C)CC(C)C2)sc2ccccc21 (stereo not given) | 3 | . | . | . | . | . | . | .
C/C(=N/Nc1ccc([N+](=O)[O-])cc1)c1c[nH]c2ccccc12 | 46* | 34* | -11 | 27 | 7 | 81* | . | -6
Cn1c(=O)c(=O)n(C)c2cc(S(=O)(=O)N3CCN(CCO)CC3)ccc21 | . | 2 | . | 1 | 0 | . | . | .
NS(=O)(=O)c1ccc(N/N=C/c2ccc(O)c(O)c2O)c([N+](=O)[O-])c1 | 78* | 37* | 59* | 60* | 46* | 67* | 62* | 11 | BSA probe FL=-10;TCR-CD3 conf=74*;PRMT1 inh conf=79*
CCN(Cc1ccccc1)C(=O)C1C2C=CC3(CN(Cc4ccccc4)C(=O)C13)O2 (stereo not given) | . | 0 | . | 0 | -2 | . | . | .
O=C1C(Nc2ccc(O)cc2)=C/C(=N/S(=O)(=O)c2cccs2)c2ccccc21 | 64* | 21* | -6 | 73* | 13 | 74* | 81* | 5
CCCCN1C(=O)Cc2c1nc(N)c1c(N)nc(N(CCC)CCC)c(C#N)c21 | 10 | 7 | 5 | 12 | 17 | . | . | .
COc1ccc(NS(=O)(=O)c2ccc3c(c2)[C@H]2C=CC[C@H]2[C@@H](c2ccc(C(=O)O)cc2)N3)cc1 | 57* | 29* | 4 | 44* | 38* | 53* | 61* | 20* | PRMT1 inh conf=21*
Cc1[nH]c2ccc(-c3n[nH]c(=S)n3-c3ccccc3)cc2c1C | 0 | -3 | 2 | -7 | 17 | . | . | .
O=C1C(N2CCOCC2)=Cc2cccc3cccc1c23 | 59* | 49* | 87* | 86* | 101* | 39* | 83* | 27* | BSA probe FL=70*;TCR-CD3 conf=47*;PRMT1 inh conf=77*
C/C(=N\NC(=O)c1cc2ccccc2cc1O)c1cc2ccccc2o1 | 36* | 17* | 5 | 26 | -3 | 10 | . | 10
Cc1ccc(-n2nc3cc(C)c(N)cc3n2)cc1 | -17 | 11 | 0 | 11 | 3 | . | . | .
CN(C)C(=S)Nc1cccc(-c2n[nH]c(=S)o2)c1 | 3 | 15 | 2 | 4 | -1 | . | . | .
NC(=O)COC(=O)CCCc1nc2ccccc2s1 | 2 | 3 | 1 | 3 | -1 | . | . | .
CCOc1cccc(CNc2ccc(O)cc2)c1OCc1ccc(Cl)cc1 | 49* | 29* | 16 | 41* | 4 | 19 | 36* | 8
CSC(=Nc1ccccc1)C1=C(O)COC1=O | 0 | 4 | 8 | 1 | -2 | . | . | .
CC1(C)OC(C)(C)/C(=C/Nc2ccc(O)cc2)C1=O | 63* | 33* | 33* | 62* | 18 | 21 | 25 | 9 | BSA probe FL=9;TCR-CD3 conf=14
O=C1CCCCC1Nc1ccc([N+](=O)[O-])cc1 (stereo not given) | 5 | -4 | 6 | 2 | 0 | . | . | .
C[C@@H]1OCN(C)[C@H]2C[C@H]3c4[nH]c5cccc(-c6ccc7c(c6)OCO7)c5c4CCN3C[C@@H]12 | . | 8 | . | 14 | 0 | . | . | .
CC(C)C[C@@H]1COc2cc(Br)ccc2S(=O)(=O)N1Cc1cn(Cc2ccc(C(F)(F)F)cc2)nn1 | . | 3 | . | 5 | -2 | . | . | .
CCc1c(-c2cccc(F)c2)ncn1CCc1ccccc1OC | . | 0 | -4 | -11 | 8 | . | . | .
CCOc1ccc2nc(SC3CC(=O)N(c4ccc(OC)cc4)C3=O)sc2c1 (stereo not given) | 7 | -6 | -4 | 5 | 7 | . | . | .
CCCCCc1ccc(-c2n[nH]c(=O)c3ccccc23)cc1 | . | -5 | . | -10 | 6 | . | . | .
O=C1/C(=C\c2ccc(O)c(O)c2)C(c2ccccc2)=NN1c1ccccc1 | 58* | 28* | 4 | 28 | 9 | 97* | . | 11
O=C(CC1Nc2cccc3cccc(c23)NC1=O)Nc1ccc(F)cc1 (stereo not given) | 61* | 24* | -1 | 29 | 7 | 6 | . | 8
SMILES | HTRA1 inh | SIAE inh | TCR-CD3 inh | ABHD4 inh | PRMT1 FP inh | HTRA1 inh conf | mABHD4 conf | SIAE inh conf | others
CC(=O)Nc1cc([N+](=O)[O-])ccc1N1CCOCC1 | 1 | 3 | 5 | -3 | -1 | . | . | .
O=[N+]([O-])c1ccccc1N/N=C/c1c[nH]c2ccccc12 | 78* | 18* | 4 | 49* | 1 | 76* | 89* | 21*
S=C(Nc1ccccc1)Nc1ccccn1 | 0 | 4 | 2 | -3 | 2 | . | . | .
CCCCC(=O)Nc1nc(C)c(-c2csc(Nc3cc(OC)ccc3OC)n2)s1 | 39* | 8 | 1 | 42* | 0 | 26 | 66* | .
Cc1nc(S/C(=C\c2ccc(OCc3ccccc3Cl)cc2)C(=O)O)n[nH]1 | -3 | -2 | 3 | 0 | -1 | . | . | .
COc1ccc(C2C(C(=O)Nc3ccccc3)=C(C)N=C3SCC(=O)N32)cc1 (stereo not given) | -48 | -82 | 16 | -34 | 9 | . | . | .
S=C(Nc1ccc(Nc2ccccc2)cc1)Nc1ccccn1 | 38* | 32* | 0 | 6 | 23* | 40* | . | 3
Cc1cc2cc(CNC(=O)Nc3cccc(Cl)c3)ccc2n1C | 39* | 26* | 55* | 46* | 10 | 6 | -10 | -6 | BSA probe FL=5;TCR-CD3 conf=1
CC(C)C[C@H](NC1(C(=O)NCCc2c[nH]c3ccccc23)CCC1)C(=O)NCCCc1ccccc1 | . | 2 | . | -6 | -2 | . | . | .
Cc1cccc(C(=O)Nc2cccc3cccnc23)c1 | -27 | 0 | 2 | -4 | -2 | . | . | .
O=C1NCCCc2c1oc1cc(Br)c(O)c(Br)c21 | -3 | -3 | 0 | 2 | 6 | . | . | .
CC(C)(C)NC(=S)Nc1ccc(Br)cc1 | 0 | 1 | -1 | 1 | -2 | . | . | .
O=C1c2cccc3c(O)ccc(c23)C(=O)N1Cc1ccccc1 | 66* | 42* | 59* | 75* | 174* | 46* | 80* | 49* | BSA probe FL=74*;TCR-CD3 conf=57*
O=C(N/N=C/C1CC=CCC1)c1cc2ccccc2cc1O (stereo not given) | 40* | 19* | 1 | 19 | 0 | 28 | . | 8
